Data published in ChEMBL document CHEMBL1125210, “Benzylated 1,2,3-triazoles as anticoccidiostats” (J Med Chem, 1991).
Calls of active or inactive are those of the source. The rule behind the calls is not given here.

Experiments:
[1] = tested on: Eimeria acervulina; test: Anticoccidial activity in chicken against Eimeria acervulina.; type: functional; set-up: Reduction: concentration or dose not given beside the values
Procedure, shortened: (§1)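 3-Day-old chicks infected separately with E. tenella or E. acervulina; test compound given mixed in the feed at the stated rates. Activity was scored as percent suppression of oocyst production versus infected, unmedicated controls. Toxicity was judged from average weight gain relative to uninfected controls.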

[2] = tested on: Eimeria tenella; test: Anticoccidial activity in chicken against E. tenella; type: functional; set-up: Reduction: concentration or dose not given beside the values; procedure, shortened: as §1
[3] = organism: Gallus gallus; test: The compound was tested for anti-coccidial activity in chicken against E. acervulina; Inactive; type: functional, organism-based; procedure, shortened: as §1
[4] = organism: Gallus gallus; test: The compound was tested for anti-coccidial activity in chicken against Eimeria maxima (DP-776) measured at dose 100 (ppm in diet); type: functional
[5] = organism: Gallus gallus; test: The compound was tested for anti-coccidial activity in chicken against Eimeria hagani (DP-786) measured at dose 100 (ppm in diet); type: functional
[6] = organism: Gallus gallus; test: The compound was tested for anti-coccidial activity in chicken against Eimeria brunetti (FS-103) measured at dose 100 (ppm in diet); type: functional
[7] = organism: Gallus gallus; test: The compound was tested for anti-coccidial activity in chicken against Eimeria mitis (LS-84) measured at dose 100 (ppm in diet); type: functional
[8] = organism: Gallus gallus; test: The compound was tested for anti-coccidial activity in chicken against Eimeria praecox (DP-785) measured at dose 100 (ppm in diet); type: functional
[9] = organism: Gallus gallus; test: The compound was tested for anti-coccidial activity in chicken against Eimeria tenella (DP-761) measured at dose 100 (ppm in diet); type: functional
Procedure, shortened: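 Test article mixed into the feed at the stated rates and given to 3-day-old chicks infected with […]. Each Eimeria species was inoculated separately. Activity was scored as percent suppression of oocyst output relative to infected, unmedicated controls. Toxicity was judged from average weight gain relative to uninfected controls.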

[10] = organism: Gallus gallus; test: The compound was tested for anti-coccidial activity in chicken against Eimeria acervulina (DP-761) measured at dose 100 (ppm in diet); type: functional
[11] = organism: Gallus gallus; test: The compound was tested for anti-coccidial activity in chicken against E. maxima(DP-776) measured at dose 125(ppm in diet); type: functional
[12] = organism: Gallus gallus; test: The compound was tested for anti-coccidial activity in chicken against E. mitis(LS-84) measured at dose 125(ppm in diet); type: functional
[13] = organism: Gallus gallus; test: The compound was tested for anti-coccidial activity in chicken against E. acervulina (DP-761) measured at dose 125(ppm in diet); type: functional
[14] = organism: Gallus gallus; test: The compound was tested for anti-coccidial activity in chicken against E. hagani(DP-786) measured at dose 125(ppm in diet); type: functional
[15] = organism: Gallus gallus; test: The compound was tested for anti-coccidial activity in chicken against E. praecox(DP-785) measured at dose 125(ppm in diet); type: functional
[16] = organism: Gallus gallus; test: The compound was tested for anti-coccidial activity in chicken against E. brunetti (FS-103) measured at dose 125(ppm in diet); type: functional
[17] = organism: Gallus gallus; test: The compound was tested for anti-coccidial activity in chicken against E. tenella(DP-761) measured at dose 125(ppm in diet); type: functional
[18] = organism: Gallus gallus; test: The compound was tested for anti-coccidial activity in chicken against Eimeria maxima (DP-776) measured at dose 60 (ppm in diet); type: functional
[19] = organism: Gallus gallus; test: The compound was tested for anti-coccidial activity in chicken against Eimeria hagani (DP-786) measured at dose 60 (ppm in diet); type: functional
[20] = organism: Gallus gallus; test: The compound was tested for anti-coccidial activity in chicken against Eimeria praecox (DP-785) measured at dose 60 (ppm in diet); type: functional
[21] = organism: Gallus gallus; test: The compound was tested for anti-coccidial activity in chicken against Eimeria brunetti (FS-103) measured at dose 60 (ppm in diet); type: functional
[22] = organism: Gallus gallus; test: The compound was tested for anti-coccidial activity in chicken against Eimeria mitis (LS-84) measured at dose 60 (ppm in diet); type: functional
[23] = organism: Gallus gallus; test: The compound was tested for anti-coccidial activity in chicken against E. brunetti (FS-103) measured at dose 33(ppm in diet); type: functional
[24] = organism: Gallus gallus; test: The compound was tested for anti-coccidial activity in chicken against E. maxima(DP-776) measured at dose 33(ppm in diet); type: functional
[25] = organism: Gallus gallus; test: The compound was tested for anti-coccidial activity in chicken against E. acervulina (DP-761) measured at dose 33(ppm in diet); type: functional
[26] = organism: Gallus gallus; test: The compound was tested for anti-coccidial activity in chicken against E. tenella(DP-761) measured at dose 33(ppm in diet); type: functional
[27] = organism: Gallus gallus; test: The compound was tested for anti-coccidial activity in chicken against E. hagani(DP-786) measured at dose 33(ppm in diet); type: functional
[28] = organism: Gallus gallus; test: The compound was tested for anti-coccidial activity in chicken against E. mitis(LS-84) measured at dose 33(ppm in diet); type: functional
[29] = organism: Gallus gallus; test: The compound was tested for anti-coccidial activity in chicken against E. praecox(DP-785) measured at dose 33(ppm in diet); type: functional

N#Cc1ccc(C(=O)c2c(Cl)cc(Cn3nnc(C(N)=O)c3N)cc2Cl)cc1
Reduction [1]: 90% | Reduction [2]: 90%

NC(=O)c1nnn(Cc2ccccc2)c1N
Reduction [3]: inactive

NC(=O)c1nnn(Cc2cc(Cl)c(C(=O)c3ccc(F)cc3)c(Cl)c2)c1N
Reduction [1]: 90% | Reduction [2]: 90%

NC(=O)c1ncn(Cc2ccc(Cl)c(Cl)c2)c1N
Reduction [1]: >99% | Reduction [2]: >99%

NC(=O)c1nnn(Cc2cc(Cl)c(C(=O)c3ccc(Cl)cc3)c(Br)c2)c1N
Reduction [1]: 90% | Reduction [2]: 90%

NC(=O)c1nnn(Cc2cc(Cl)c(C(=O)c3ccccc3)c(Cl)c2)c1N
Reduction [1]: 90% | Reduction [2]: 90%

NC(=O)c1nnn(Cc2cc(Cl)c(C(=O)c3ccc(I)cc3)c(Cl)c2)c1N
Reduction [1]: 90% | Reduction [2]: >99%

NC(=O)c1nnn(Cc2cc(Cl)cc(Cl)c2)c1N
MED [1]: > 125 ppm | MED [2]: > 125 ppm

CC[C@@H](C(=O)[C@@H](C)[C@@H](O)[C@H](C)CCc1ccc(C)c(O)c1C(=O)O)[C@H]1O[C@](CC)([C@H]2CC[C@](O)(CC)[C@H](C)O2)C[C@@H]1C [LASALOCID]
Reduction [4]: 100% | Reduction [1]: 80% | Reduction [5]: 74% | Reduction [6]: 100% | Reduction [7]: 100% | Reduction [8]: 34% | Reduction [9]: 100% | Reduction [10]: 16% | Reduction [2]: 80%

Cc1cc(C)nc(O)n1.O=C(Nc1ccc([N+](=O)[O-])cc1)Nc1ccc([N+](=O)[O-])cc1 [NICARBAZIN]
Reduction [11]: 21% | Reduction [1]: 80% | Reduction [12]: 100% | Reduction [13]: 0% | Reduction [14]: 0% | Reduction [15]: 34% | Reduction [16]: 100% | Reduction [17]: 100% | Reduction [2]: 80%

NC(=O)c1nnn(Cc2ccc(C(=O)c3ccc(Cl)cc3Cl)c(Cl)c2)c1N
MED [1]: > 250 ppm | Reduction [2]: 90%

NC(=O)c1nnn(Cc2ccc(Cl)c(Cl)c2)c1N
Reduction [1]: 80% | Reduction [2]: 80%

NC(=O)c1nnn(Cc2cc(Cl)c(C(=O)c3ccc(Cl)c(Cl)c3)c(Cl)c2)c1N
Reduction [1]: 90% | Reduction [2]: 90%

NC(=O)c1nnn(Cc2ccc(Cl)c(C(=O)c3ccc(Cl)cc3)c2)c1N
Reduction [1]: 90% | Reduction [2]: 90%

NC(=O)c1nnn(Cc2cc(F)c(C(=O)c3ccc(Cl)cc3)c(Cl)c2)c1N
Reduction [1]: 90% | Reduction [2]: 90%

NC(=O)c1nnn(Cc2cc(Cl)c(C(=O)c3ccc(C(Cl)=C(Cl)Cl)cc3)c(Cl)c2)c1N
Reduction [1]: 90% | Reduction [2]: 80%

NC(=O)c1nnn(Cc2ccc(C(=O)c3c(Cl)cc(Cl)cc3Cl)cc2)c1N
Reduction [1]: 90% | MED [2]: > 250 ppm

NC(=O)c1nnn(Cc2cccc(C(=O)c3ccc(Cl)cc3)c2)c1N
Reduction [1]: 90% | MED [2]: > 500 ppm

CC[C@@H](C(=O)[C@@H](C)[C@@H](O)[C@H](C)[C@@H]1O[C@@H]([C@@H](CC)C(=O)O)CC[C@@H]1C)[C@H]1O[C@]2(C=C[C@@H](O)[C@]3(CC[C@@](C)([C@H]4CC[C@](O)(CC)[C@H](C)O4)O3)O2)[C@H](C)C[C@@H]1C [SALINOMYCIN]
Reduction [18]: 0% | Reduction [19]: 0% | Reduction [20]: 62% | Reduction [21]: 74% | Reduction [2]: 85% | Reduction [22]: 91%

CCCc1ncc(C[n+]2ccccc2C)c(N)n1.Cl.[Cl-] [AMPROLIUM]
Reduction [11]: 0% | Reduction [1]: 80% | Reduction [12]: 36% | Reduction [13]: 7% | Reduction [14]: 0% | Reduction [15]: 18% | Reduction [16]: 79% | Reduction [17]: 100% | Reduction [2]: 80%

Nc1ncnc2c1ncn2Cc1c(F)cccc1Cl [ARPRINOCID]
Reduction [1]: 80% | Reduction [2]: 80%

NC(=O)c1nnn(Cc2cc(Cl)c(C(=O)c3cc(Cl)cc(Cl)c3)c(Cl)c2)c1N
Reduction [1]: > 99% | Reduction [2]: > 99%

N=C(N/N=C/c1ccc(Cl)cc1)N/N=C/c1ccc(Cl)cc1 [ROBENIDINE]
Reduction [1]: 80% | Reduction [23]: 100% | Reduction [24]: 21% | Reduction [25]: 99.9% | Reduction [26]: 0% | Reduction [27]: 0% | Reduction [28]: 100% | Reduction [29]: 54% | Reduction [2]: 80%

NC(=O)c1nnn(Cc2ccc(C(=O)c3c(Cl)cccc3Cl)cc2)c1N
MED [1]: > 250 ppm | MED [2]: > 250 ppm

COC(=O)c1ccc(C(=O)c2c(Cl)cc(Cn3nnc(C(N)=O)c3N)cc2Cl)cc1
MED [1]: > 250 ppm | MED [2]: > 250 ppm

NC(=O)c1nnn(Cc2ccc(C(=O)c3ccc(Cl)cc3)c(Cl)c2)c1N
Reduction [1]: 90% | MED [2]: > 500 ppm

NC(=O)c1nnn(Cc2ccc(C(=O)c3ccc(Cl)cc3)cc2)c1N
Minimum active dose [1]: > 500 ppm | MED [2]: > 500 ppm

NC(=O)c1nnn(Cc2cc(Cl)c(C(=O)c3ccc(Br)cc3)c(Cl)c2)c1N
Reduction [1]: 80% | Reduction [2]: 90%

NC(=O)c1nnn(Cc2ccc(Cl)cc2)c1N
Reduction [1]: 80% | MED [2]: > 1000 ppm
